Assay results published in ChEMBL document CHEMBL3407478, “Development of a series of aryl pyrimidine kynurenine monooxygenase inhibitors as potential therapeutic agents for the treatment of Huntington's disease” (J Med Chem, 2015).

Key:
[1] = target: T1, Kynurenine 3-monooxygenase (Homo sapiens, UniProt O15229); test: Inhibition of human KMO transfected in CHO cells assessed as conversion of kynurenine to 3-hydroxykynurenine by LC-MS/MS analysis; format: cell-based
[2] = Lipophilicity, log P of the compound at pH 7; format: physicochemical; conditions: buffer
[3] = Aqueous solubility of the compound; format: physicochemical
[4] = Permeability from basolateral to apical side in human Caco2 cells; format: ADME, cell-based; conditions: Caco-2, read-out: permeability
[5] = Permeability from apical to basolateral side in human Caco2 cells; format: ADME, cell-based; conditions: Caco-2, read-out: permeability
[6] = target: T1, Kynurenine 3-monooxygenase; test: Inhibition of KMO in human PBMC
[7] = Clearance in Sprague-Dawley rat plasma at 6.2 mg equivalents/kg, iv; format: ADME, cell-free
[8] = MRT in Sprague-Dawley rat plasma at 6.2 mg equivalents/kg, iv; format: ADME, cell-free
Method in brief: (§1)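 Nonfasted male Sprague-Dawley rats (300−370 g). Single iv tail-vein dose of 6.2 mg equiv/kg (1.24 mg equiv/mL in DMSO:PEG400:water 10:40:50) or oral gavage of 12 mg equiv/kg (1.20 mg equiv/mL in 10% hydroxypropyl-β-cyclodextrin). Terminal bleeds under isoflurane (N = 3) at 0.083−24 h; heparin plasma; tissues snap-frozen.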

Plasma [9] = test: Dose normalized AUC (0 to infinity) in Sprague-Dawley rat plasma at 12 mg equivalents/kg, po; format: ADME, cell-free
[10] = Tmax in Sprague-Dawley rat plasma at 12 mg equivalents/kg, po; format: ADME, cell-free; method in brief: as §1
[11] = Half life in Sprague-Dawley rat plasma at 12 mg equivalents/kg, po; format: ADME, cell-free
Brain [12] = test: Dose normalized AUC (0 to infinity) in Sprague-Dawley rat brain at 6.2 mg equivalents/kg, iv; format: ADME, tissue-based; conditions: in vivo
[13] = Tmax in Sprague-Dawley rat brain at 6.2 mg equivalents/kg, iv; format: ADME, tissue-based; method in brief: as §1
Brain [14] = test: Dose normalized AUC (0 to infinity) in Sprague-Dawley rat brain at 12 mg equivalents/kg, po; format: ADME, tissue-based; conditions: in vivo
Brain [15] = test: Dose normalized Cmax in Sprague-Dawley rat brain at 12 mg equivalents/kg, po; format: ADME, tissue-based; conditions: in vivo
[16] = Half life in Sprague-Dawley rat brain at 12 mg equivalents/kg, po; format: ADME, tissue-based
[17] = Tmax in Sprague-Dawley rat plasma at 10 mg equivalents/kg, po after 0.25 to 12 hrs; format: ADME, organism-based
Method in brief: (§2)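 Fed male Sprague-Dawley rats given a single oral dose of 10 mg equiv/kg as 2 mg equiv/mL in 10% hydroxypropyl-β-cyclodextrin. Plasma, CSF, kidney, liver, and cortex and striatum from nonperfused brains sampled from 0.25 to 12 h.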

Cortex = test: Dose normalized AUC (0 to infinity) in Sprague-Dawley rat cortex at 10 mg equivalents/kg, po after 0.25 to 12 hrs; format: ADME, organism-based; conditions: in vivo
Method in brief: (§3)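 Male Sprague-Dawley rats given a single oral dose of 10 mg equiv/kg as a 2 mg equiv/mL solution in 10% hydroxypropyl-β-cyclodextrin. Plasma, liver, kidney, cortex, striatum and CSF levels were measured from 0.25 to 12 h. Brain tissue was taken from nonperfused brains. CSF AUCN covers 0–8 h because the elimination phase was undefined.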

Striatum = test: Dose normalized AUC (0 to infinity) in Sprague-Dawley rat striatum at 10 mg equivalents/kg, po after 0.25 to 12 hrs; format: ADME, organism-based; conditions: in vivo; method in brief: as §3
[18] = Tmax in Sprague-Dawley rat striatum at 10 mg equivalents/kg, po after 0.25 to 12 hrs; format: ADME, organism-based; method in brief: as §2
[19] = Half life in Sprague-Dawley rat striatum at 10 mg equivalents/kg, po after 0.25 to 12 hrs; format: ADME, organism-based; method in brief: as §3
[20] = Tmax in Sprague-Dawley rat kidney at 10 mg equivalents/kg, po after 0.25 to 12 hrs; format: ADME, organism-based; method in brief: as §2
[21] = Half life in Sprague-Dawley rat kidney at 10 mg equivalents/kg, po after 0.25 to 12 hrs; format: ADME, organism-based; method in brief: as §3
Liver = test: Dose normalized AUC (0 to infinity) in Sprague-Dawley rat liver at 10 mg equivalents/kg, po after 0.25 to 12 hrs; format: ADME, organism-based; conditions: in vivo; method in brief: as §3
Plasma [22] = test: Dose normalized AUC (0 to infinity) in BCRP knock out FVB/N mouse plasma at 5 mg equivalents/kg, iv by LC-MS/MS analysis; format: ADME, organism-based; conditions: in vivo
Method in brief: (§4)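 Male mice given a single 5 mg equiv/kg iv bolus: FVB wild type, Bcrp(−/−), Mdr1a/b(−/−) and Mdr1a/b(−/−)/Bcrp(−/−). Brain and plasma concentration–time profiles were used to derive dose-normalized AUC (0–infinity).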

Plasma [23] = test: Dose normalized AUC (0 to infinity) in MDR1a knock out FVB/N mouse plasma at 5 mg equivalents/kg, iv by LC-MS/MS analysis; format: ADME, organism-based; conditions: in vivo; method in brief: as §4
Plasma [24] = test: Dose normalized AUC (0 to infinity) in BCRP and MDR1a knock out FVB/N mouse plasma at 5 mg equivalents/kg, iv by LC-MS/MS analysis; format: ADME, organism-based; conditions: in vivo; method in brief: as §4
Brain [25] = test: Dose normalized AUC (0 to infinity) in BCRP and MDR1a knock out FVB/N mouse brain at 5 mg equivalents/kg, iv by LC-MS/MS analysis; format: ADME, organism-based; conditions: in vivo; method in brief: as §4
Rattus norvegicus [26] = test: Inhibition of KMO in Sprague-Dawley rat plasma assessed as time duration for elevation in kynurenic acid plasma level at 10 mg/kg, po by […] analysis; format: functional
Method in brief: (§5)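 Sprague-Dawley rats given a single 10 mg/kg oral dose. KYN, 3-HK, KYNA and AA were quantified in plasma by LC-MS/MS at multiple time points.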

Rattus norvegicus [27] = test: Inhibition of KMO in Sprague-Dawley rat plasma assessed as time duration for reduction in 3-HK plasma level at 10 mg/kg, po by […] analysis; format: functional; method in brief: as §5
[28] = AUC (0 to 240 mins) in Sprague-Dawley rat striatal extracellular fluid at 10 mg/kg, po by […] analysis; format: ADME, organism-based; design: time < 4 hr, dose 10 mg/kg, route oral
Method in brief: (§6)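 Freely moving Sprague-Dawley rats given 10 mg/kg po, with a microdialysis probe implanted in the striatum. Dialysate was sampled over 0–240 min for free compound and for KYN, KYNA, AA and 3-HK, quantified by LC-MS/MS. Metabolite changes were compared with t = 0 min by 2-way ANOVA.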

Rattus norvegicus [29] = test: Inhibition of KMO in Sprague-Dawley rat brain assessed as time duration for elevation in kynurenine plasma level at 10 mg/kg, po by […] analysis; format: functional
Rattus norvegicus [30] = test: Inhibition of KMO in Sprague-Dawley rat brain assessed as time duration for elevation in kynurenic acid plasma level at 10 mg/kg, po by […] analysis; format: functional
Rattus norvegicus [31] = test: Inhibition of KMO in Sprague-Dawley rat striatum brain microdialysate assessed as time duration for elevation in anthranilic acid level at 10 mg/kg, po by […] analysis; format: functional; method in brief: as §6
Rattus norvegicus [32] = test: Inhibition of KMO in Sprague-Dawley rat striatum brain microdialysate assessed as time duration for elevation in kynurenic acid level at 10 mg/kg, po by […] analysis; format: functional; method in brief: as §6
Rattus norvegicus [33] = test: Inhibition of KMO in Sprague-Dawley rat striatum brain microdialysate assessed as time duration for elevation in 3-hydroxykynurenice acid level by 2-fold at 10 mg/kg, po by […] analysis; format: functional; method in brief: as §6
Rattus norvegicus [34] = test: Inhibition of KMO in po dosed Sprague-Dawley rat plasma assessed as elevation in anthranilic acid plasma level by […] analysis; format: functional, organism-based

T1 sequence (O15229 whole entry): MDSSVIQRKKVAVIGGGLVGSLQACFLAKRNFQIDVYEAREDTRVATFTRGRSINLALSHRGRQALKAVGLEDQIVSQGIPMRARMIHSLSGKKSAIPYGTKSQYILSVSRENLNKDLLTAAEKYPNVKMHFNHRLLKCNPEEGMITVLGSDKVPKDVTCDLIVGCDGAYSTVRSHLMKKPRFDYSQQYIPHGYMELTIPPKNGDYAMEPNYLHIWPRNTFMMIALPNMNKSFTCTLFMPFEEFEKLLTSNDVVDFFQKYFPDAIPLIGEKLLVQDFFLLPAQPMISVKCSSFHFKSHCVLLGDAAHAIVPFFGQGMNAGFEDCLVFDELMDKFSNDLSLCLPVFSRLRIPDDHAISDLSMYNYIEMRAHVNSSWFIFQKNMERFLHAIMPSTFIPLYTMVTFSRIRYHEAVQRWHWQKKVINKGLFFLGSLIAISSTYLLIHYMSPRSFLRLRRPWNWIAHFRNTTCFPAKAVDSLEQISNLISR

O=C(O)c1cc(-c2ccc(OC3CC3)c(Cl)c2)ncn1
IC50 [1]: 8 nM | logD [2]: 0.9 | solubility [3]: > 1000 µg/mL | Papp B→A [4]: 30.4 ×10⁻⁶ cm/s | Papp A→B [5]: 18.7 ×10⁻⁶ cm/s | IC50 [6]: 82 nM | clearance [7]: 4.83 mL/min/kg | MRT [8]: 1.1 h | AUC/dose (Plasma [9]): 7.6 µM·kg·h/mg | Tmax [10]: 1 h | half-life [11]: 2.4 h | AUC/dose (Brain [12]): 0.23 µM·kg·h/mg | Tmax [13]: 4.98 min | AUC/dose (Brain [14]): 0.12 µM·kg·h/mg | Cmax/dose (Brain [15]): 0.035 µM·kg/mg | half-life [16]: 1.7 h | Tmax [17]: 0.5 h | AUC/dose (Cortex): 0.056 µM·kg·h/mg | AUC/dose (Striatum): 0.1 µM·kg·h/mg | Tmax [18]: 0.5 h | half-life [19]: 2.3 h | Tmax [20]: 0.5 h | half-life [21]: 2 h | AUC/dose (Liver): 20 µM·kg·h/mg | AUC/dose (Plasma [22]): 3.6 µM·kg·h/mg | AUC/dose (Plasma [23]): 2.6 µM·kg·h/mg | AUC/dose (Plasma [24]): 3.6 µM·kg·h/mg | AUC/dose (Brain [25]): 0.23 µM·kg·h/mg | Time (Rattus norvegicus [26]): 8 h | Time (Rattus norvegicus [27]): 8 h | AUC(0-t) at 4 h [28]: 0.066 µM·h | Time (Rattus norvegicus [29]): >=4 hr | Time (Rattus norvegicus [30]): >=4 hr | Time (Rattus norvegicus [31]): 40 min | Time (Rattus norvegicus [32]): 60 min | Time (Rattus norvegicus [33]): 160 min | inhibition (Rattus norvegicus [34]): Dose-dependent effect
